Cytotoxicity data for 95 molecules are collected here from ChEMBL document CHEMBL4513216, “Probing the Open Global Health Chemical Diversity Library for Multistage-Active Starting Points for Next-Generation Antimalarials” (ACS Infect Dis, 2020).

The nature of the series: Toxicity liver stage against HepG2, at 10uM. The class given is cell-based. Also on record: test concentration 10 uM, cell line HepG2-A16-CD81EGFP. As to conditions: human, HepG2-A16-CD81EGFP cells; read-out: INHIBITION
In short, it runs like this:
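Uninfected HepG2-A16-CD81EGFP cells, 3 × 10^3 per well, 1536-well, plated on prespotted compound at 10 μM final, parasite-free screening media added to match infected plates; puromycin 10 μM positive, DMSO 0.5% negative; run in parallel with 48 h PbLuc assay at 37 °C, 5% CO2; viability by CellTiter-Glo luminescence, normalized to controls.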
Turning to `CN1CCN(c2ccc(NS(=O)(=O)c3ccc(Br)s3)cc2C(=O)O)CC1`, the cytotoxicity at 10 µM was -4.5%.
`c1ccc(CNc2nc(N3CCOCC3)nc3nccnc23)cc1`: the cytotoxicity at 10 µM was found to be 10.5%.
The result for `Cc1nn(C)cc1C1SCC(=O)Nc2c1c(O)nn2C(C)C` (stereo not given) reads 1.04%.
Then `Cc1cc(CN2CCC(CNS(=O)(=O)c3ccccc3Cl)CC2)c(C)o1`, with 9.51%.
Regarding `CCN1CCN(C(=O)Cn2nc(C(F)(F)F)c(Br)c2C2CC2)CC1`, the cytotoxicity at 10 µM was -8.78%.
With `CC1(C)CC2(CCO1)NC(=O)c1cc(Br)ccc1-n1nnnc12` (stereo not given), the cytotoxicity at 10 µM was determined as 5.97%.
Take `Cc1ccc(CNC(=O)c2nn(C)c3c2CS(=O)(=O)CC3)o1`: the cytotoxicity at 10 µM was found to be 6.14%.
`COc1ccccc1CNC(=O)Cn1ncc2c1c(C)nn2C`: the cytotoxicity at 10 µM was found to be 10.6%.
Regarding `Cc1nn(C)cc1CN1CCc2nc3sccc3c(=O)n2CC1`, the cytotoxicity at 10 µM is -1.87%.
Consider `CC1(C)O[C@@](C)([C@H]2CC3(CCN(c4cnccn4)CC3)CO2)CC[C@@H]1O`, for which the cytotoxicity at 10 µM stood at 5.53%.
For `CN(c1cccnn1)[C@@H]1CC[C@@H]2CN(Cc3cccc(C(=O)O)c3)C[C@@H]21`, the cytotoxicity at 10 µM is 6.17%.
Take `Cn1nccc1C(=O)N1CCC(c2ncc(Cl)cc2S(C)(=O)=O)CC1`: the cytotoxicity at 10 µM worked out at 7.91%.
As to `Cc1cccc(CN2CCC(c3nnsc3S(C)(=O)=O)CC2)n1`, the cytotoxicity at 10 µM is -8.69%.
For `C=Cn1ncc(CN2C[C@@H]3CCCN3C[C@@H]2CCSC)c1C`, the cytotoxicity at 10 µM turned out to be 0.026%.
`c1ncc(Nc2nccc(C3CCCCN3CC3CCCCC3)n2)cn1` (stereo not given): the cytotoxicity at 10 µM amounted to 3.32%.
Consider `CN(Cc1ccc(F)cc1)CC1(O)CCN(C(=O)c2cccn2C)C1` (stereo not given), for which the cytotoxicity at 10 µM was -3.19%.
For `CCOc1ccc(Cl)c(C(=O)NC(Cc2ccccc2)C(N)=O)n1` (stereo not given), the cytotoxicity at 10 µM is 15.4%.
`CCOc1ncccc1CNS(=O)(=O)c1ccc2c(c1)CCC2`: the cytotoxicity at 10 µM was found to be 13.3%.
Regarding `COc1ccc(CNC2CCc3ncnn3C2)cc1OCC1CC1` (stereo not given), the cytotoxicity at 10 µM is -8.74%.
`CC(O)(CNC(=O)NCCc1ccc2c(c1)CCO2)c1ccsc1` (stereo not given): the cytotoxicity at 10 µM was 7.4%.
Regarding `Cc1ccoc1C(=O)NCC(c1ccccc1Cl)N1CCOCC1` (stereo not given), the cytotoxicity at 10 µM amounted to 8.21%.
Turning to `Cc1nc(C(=O)N(C)C)nn1-c1ccccc1C(C)C`, the cytotoxicity at 10 µM was -0.665%.
Take `CCNC(=O)NC(=O)C(C)N1CCCc2cc(OC)ccc2C1` (stereo not given): the cytotoxicity at 10 µM is 9.86%.
Then `Cc1ncc(CN(C)c2nc3c(cnn3C(C)(C)C)c(=O)[nH]2)s1`, with -19.2%; and `CN(Cc1nnc2n1CCC2)S(=O)(=O)c1cc(Br)ccc1Br`, with 0.392%.
Then `Cn1cnnc1C1CCCN1C(=O)Nc1cccc(OC(F)F)c1` (stereo not given), with 8.25%; and `Cc1cc(NC(=O)C(C)Nc2ccn(Cc3ccccn3)n2)on1` (stereo not given), with -2.06%; and `CNC(=O)CC1CCN(C(=O)NCc2coc3ccccc23)CC1`, with -11.4%.
The result for `O=S(=O)(Cc1ccc(F)cc1)NCCc1nnc2n1CCC2` reads 17.2%; that for `CCOC(=O)CCNC(=O)c1cc(Cl)cc2cccnc12`, 15%; that for `O=C(NCC(CO)Cc1cccc(OC(F)(F)F)c1)c1cnccn1` (stereo not given), 7.66%.
For the molecule `Cc1ccc(CS(=O)(=O)Cc2nc(N)nc(N(C)C)n2)cc1`, the cytotoxicity at 10 µM came out at 3.13%.
Then `CC(C)(C)c1cnc(CN2CCC(NC(=O)C3CCOCC3)CC2)o1`, with -11.9%; and `O=C(NCc1ccncc1)N(Cc1ccccc1F)C1CC1`, with -3.32%.
With `CC(=O)N1CCCN(Cc2csc(-c3ncccn3)n2)CC1`, the cytotoxicity at 10 µM stood at 7.08%.
The result for `CCn1cnnc1C1CCN(C(=O)c2ccc3cc[nH]c3c2)CC1` reads 5.16%; that for `CS(=O)(=O)NC1CCc2[nH]c(=O)ccc2C1` (stereo not given), 3.46%; that for `CN1CCN(Cc2cn3c(n2)CN(Cc2cccnc2)CC3)CC1`, 5.25%.
With `CN1CC(=O)N(c2cccc(F)c2)CC12CCNC2` (stereo not given), the cytotoxicity at 10 µM amounted to 6.23%.
Turning to `Cc1cc(C)c2c(N3CCC(C(=O)N4CCOCC4)CC3)ncnc2n1`, the cytotoxicity at 10 µM was -11.1%.
Regarding `Cc1nc(-c2ccncc2)ncc1C(C)NC(=O)CN1CCOC1=O` (stereo not given), the cytotoxicity at 10 µM stood at 3.11%.
On to `COc1ccccc1CCc1nc(CC2CCN(C)CC2)no1`, for which the cytotoxicity at 10 µM was found to be 7.71%.
With `CCNC(=O)c1ccnc(N2CCCC(COc3ccccc3C)C2)c1` (stereo not given), the cytotoxicity at 10 µM turned out to be 2.08%.
Take `CN(Cc1cccc2ncccc12)C(=O)CCn1ccc(=O)[nH]c1=O`: the cytotoxicity at 10 µM was -134%.
Consider `c1ccc(CN(Cc2ncc[nH]2)Cc2nccs2)cc1`, for which the cytotoxicity at 10 µM came out at 6.35%.
The result for `CCCc1nc(N2CCCN(c3ncccn3)CC2)c2cnn(C)c2n1` reads -1.18%; that for `COc1ccc(CN(C)C2CCN(S(C)(=O)=O)CC2)c2cccnc12`, 98.9%.
As for `N#CC1(c2ccccc2)CCN(C(=O)C2CCCN(C(N)=O)C2)CC1` (stereo not given), the cytotoxicity at 10 µM was -22.2%.
Consider `CS(=O)(=O)NCC(=O)N[C@H]1CN(c2cnccn2)C[C@@H]1C1CC1`, for which the cytotoxicity at 10 µM was -7.24%.
For the molecule `CN(C)CC1(O)CCN(C(=O)c2cnc(-c3cccnc3)nc2)C1` (stereo not given), the cytotoxicity at 10 µM came to 5.75%.
`CCc1cc(N2CCN3CCCCC3C2)n2nccc2n1` (stereo not given): the cytotoxicity at 10 µM is -1.12%.
For `C[C@@H]1CN(C(=O)c2cc(Cn3cnc4ccccc43)on2)C[C@H](C)O1`, the cytotoxicity at 10 µM stood at 1.69%.
As to `CN(Cc1ccon1)C1CCN(c2cccc(-c3cscn3)c2)CC1`, the cytotoxicity at 10 µM is -3.96%.
For the molecule `Cc1cccc2[nH]c(C3CCN(C(=O)c4ccc[nH]4)CC3)nc12`, the cytotoxicity at 10 µM was determined as 6.01%.
As for `O=c1cc(-c2cccnc2)nc(-c2ccc(CN3CC[C@H](O)C3)cc2)[nH]1`, the cytotoxicity at 10 µM came to 3.98%.
For the molecule `CCNC(=O)[C@@H]1C[C@H](N)CN1C(=O)CCc1ccc(C)c(C)c1`, the cytotoxicity at 10 µM turned out to be 3.45%.
On to `COc1ccc(CN(CC2CCCO2)C(=O)CN2CCCCC2=O)cc1` (stereo not given), for which the cytotoxicity at 10 µM was -0.645%.
As to `COc1cccc(-c2nc3c([nH]2)CC(C)(C)CNC3=O)c1OC`, the cytotoxicity at 10 µM was -5.82%.
Turning to `CCOc1ccc(Cc2c(O)nc(SC)n(-c3ccccc3)c2=O)cc1`, the cytotoxicity at 10 µM is 4.04%.
Turning to `COc1ccc(CN2CCN(CC3CC3)[C@@H]3CS(=O)(=O)C[C@@H]32)cc1O`, the cytotoxicity at 10 µM is -0.931%.
As to `COc1cc2c(cc1OC)CN(Cc1ncccc1C(=O)O)CC2`, the cytotoxicity at 10 µM was determined as 5.31%.
The result for `CCCc1nnc(N2CCC(C3CCN(C)CC3)CC2)o1` reads -11.7%.
Regarding `CN(CCNC(=O)c1cccnc1)S(C)(=O)=O`, the cytotoxicity at 10 µM was -0.102%.
Then `Cc1cc(F)ccc1OC1(C(=O)O)CCN(Cc2cccnc2)CC1`, with 1.87%; and `Cc1ncsc1CCN(C)C(=O)CN1CCCCCC1=O`, with -7.67%.
Consider `COc1ccc(OC2CCN(C(=O)c3cnc(C)s3)CC2)cc1`, for which the cytotoxicity at 10 µM is -18%.
Turning to `Cc1ccc(-c2ccnc(N3CCC4(CC3)CNC(=O)O4)n2)c(C)n1`, the cytotoxicity at 10 µM is -6.93%.
Then `N#Cc1nccnc1N1CCN(CCOCc2ccccc2)CC1`, with -18.4%.
Consider `CCn1ccnc1CN1CCC(Oc2ccccc2F)(C(=O)O)CC1`, for which the cytotoxicity at 10 µM amounted to 6.84%.
For the molecule `Cc1nc(C)c(Cn2ccnc2-c2cc(CN(C)C)cs2)s1`, the cytotoxicity at 10 µM turned out to be 1.99%.
For the molecule `CN(C)[C@H]1CN(C(=O)CCc2cccc(F)c2)C[C@@H]1C1CC1`, the cytotoxicity at 10 µM is -1.1%.
As for `COc1ccc(C(=O)n2nc(C)c(C)c2C)cc1`, the cytotoxicity at 10 µM stood at 6.06%.
On to `Cc1ccc2[nH]nc(C(=O)NCC3CCN(Cc4c[nH]cn4)C3)c2c1` (stereo not given), for which the cytotoxicity at 10 µM was -15.1%.
The result for `NC(=O)COc1cccc(C(=O)Nc2cnc3n2CCCC3)c1` reads 18.2%.
In the case of `O=C1O[C@@H]2CN(Cc3cccc(F)c3)C[C@@H]2N1CCCN1CCOCC1`, the cytotoxicity at 10 µM was -9.9%.
Consider `CS(=O)(=O)N1CCCC(C(=O)Nc2cnn(Cc3ccc(F)cc3)c2)C1` (stereo not given), for which the cytotoxicity at 10 µM was -3.64%.
The result for `CCOCCCNC(=O)Cc1cccs1` reads -10.2%; that for `CCNC(=O)C1CCN(Cn2nc(-c3ccc(F)cc3)oc2=O)CC1`, -4.71%; that for `Cc1nccn1-c1cc(CNC(=O)CC2CCCO2)ccn1` (stereo not given), 0.491%.
Consider `CCOc1ccc(C(=O)N2CCCC2c2cnn(C)c2)cn1` (stereo not given), for which the cytotoxicity at 10 µM is -3.71%.
For `CC(=O)NCCNC(=O)c1cnc(C(C)(C)C)s1`, the cytotoxicity at 10 µM is -2.17%.
Turning to `COCCN1CCC(CNC(=O)C2(c3cccc(Cl)c3)CC2)C1` (stereo not given), the cytotoxicity at 10 µM is -6.63%.
For the molecule `CCc1cnc(CN(C(C)=O)C2CCN(CC(=O)N3CCCC3)C2)o1` (stereo not given), the cytotoxicity at 10 µM is -6.63%.
Then `Cc1ccccc1OCCN1CCN(Cc2cnn(CCO)c2)CC1`, with -17.9%.
Then `CC(C)c1n[nH]c(C2CN(C(=O)C3=COCC3)CCO2)n1` (stereo not given), with -7.99%; and `c1ccc(Cc2noc(CNC3CCc4ncnn4C3)n2)cc1` (stereo not given), with -5.99%.
For `Cc1csc(N2CCN(C(=O)CCC(=O)c3ccc(C)s3)CC2)n1`, the cytotoxicity at 10 µM is -3.09%.
`Cc1cc(C)n(CC2CCCN2Cc2c(C)noc2C)n1` (stereo not given): the cytotoxicity at 10 µM is -4.08%.
Turning to `CCc1nc(C2CCCN2C(=O)CCn2cncn2)no1` (stereo not given), the cytotoxicity at 10 µM is -5.63%.
In the case of `Cc1nc(O)cc(C2CCN(Cc3ccc(F)c(F)c3)C2)n1` (stereo not given), the cytotoxicity at 10 µM was -11.3%.
For the molecule `Fc1cnc(N2CCC3(CC2)CC(OCc2cccnc2)CO3)nc1` (stereo not given), the cytotoxicity at 10 µM was 2.25%.
Consider `CCO[C@@H]1CO[C@@]2(CCCN(S(=O)(=O)c3cccnc3)C2)C1`, for which the cytotoxicity at 10 µM was -0.156%.
As to `Cc1ccc(CN2CC[C@H]3[C@H]2CC(=O)N3c2cccnc2)o1`, the cytotoxicity at 10 µM is 5.67%.
Then `Fc1ccccc1CO[C@@H]1C[C@H]2CN(c3ncccn3)CCN2C1`, with 1.09%; and `CC(=O)N1CCC2(CC1)CN(C(=O)[C@@H]1CSCN1)c1ccc(Cl)cc12`, with -1.91%.
